Source: ChEMBL document CHEMBL2384997, “2-(1H-Pyrazol-4-yl)acetic acids as CRTh2 antagonists” (Bioorg Med Chem Lett, 2013)
≈ marks a conversion by molar mass, not a printed value.

Key:
[1] = target: T1, Prostaglandin D2 receptor (Homo sapiens) (UniProt Q13258); assay: Inhibition of DP1 receptor (unknown origin) at 10 uM relative to control
T1 sequence (whole entry): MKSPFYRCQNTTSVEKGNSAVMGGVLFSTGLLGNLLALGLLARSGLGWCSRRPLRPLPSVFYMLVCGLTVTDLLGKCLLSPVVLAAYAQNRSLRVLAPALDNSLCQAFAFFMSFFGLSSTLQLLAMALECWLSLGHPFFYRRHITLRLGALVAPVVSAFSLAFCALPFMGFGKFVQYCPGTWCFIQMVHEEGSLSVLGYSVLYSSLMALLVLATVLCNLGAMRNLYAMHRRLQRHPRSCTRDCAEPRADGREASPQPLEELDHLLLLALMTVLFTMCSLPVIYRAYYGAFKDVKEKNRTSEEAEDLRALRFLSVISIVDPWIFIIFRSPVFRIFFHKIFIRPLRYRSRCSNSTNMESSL

[2] = target: T2, Prostaglandin D2 receptor 2 (Homo sapiens, UniProt Q9Y5Y4); assay: Antagonist activity at CRTh2 receptor (unknown origin) overexpressed in CHOK1 cell membranes assessed as inhibition of [35S]-GTPgammaS binding preincubated for 1 hr followed by 50 nM PGD2 and 0.1 nM [35S]-GTPgammaS addition measured after 2 hrs by liquid scintillation counting analysis; type: functional, CHO-K1
T2 sequence (Q9Y5Y4 whole entry): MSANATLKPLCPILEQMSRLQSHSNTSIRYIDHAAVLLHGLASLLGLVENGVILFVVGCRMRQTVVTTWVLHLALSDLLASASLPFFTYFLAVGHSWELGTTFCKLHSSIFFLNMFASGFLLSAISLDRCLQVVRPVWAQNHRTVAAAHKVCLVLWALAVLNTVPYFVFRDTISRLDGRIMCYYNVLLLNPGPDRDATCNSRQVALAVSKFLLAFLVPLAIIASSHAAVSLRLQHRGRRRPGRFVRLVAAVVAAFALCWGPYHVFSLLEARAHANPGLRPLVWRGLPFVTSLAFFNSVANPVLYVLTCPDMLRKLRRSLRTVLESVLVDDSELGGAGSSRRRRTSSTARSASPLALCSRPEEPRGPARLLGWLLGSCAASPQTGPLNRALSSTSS

[3] = target: T3, Thromboxane A2 receptor (Homo sapiens) (UniProt P21731); assay: Inhibition of thromboxane A2 receptor (unknown origin) at 10 uM relative to control
T3 sequence (whole entry): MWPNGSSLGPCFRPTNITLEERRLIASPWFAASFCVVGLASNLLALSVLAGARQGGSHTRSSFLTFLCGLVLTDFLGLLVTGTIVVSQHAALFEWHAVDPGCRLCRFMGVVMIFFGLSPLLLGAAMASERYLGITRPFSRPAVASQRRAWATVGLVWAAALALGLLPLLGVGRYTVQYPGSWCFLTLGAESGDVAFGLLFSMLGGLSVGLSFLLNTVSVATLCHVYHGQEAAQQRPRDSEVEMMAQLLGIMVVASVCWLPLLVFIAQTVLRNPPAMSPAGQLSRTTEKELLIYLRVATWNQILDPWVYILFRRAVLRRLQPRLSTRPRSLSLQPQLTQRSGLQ

[4] = Clearance in rat at 1 mg/kg, iv; type: ADME, organism-based; set-up: dose 1 mg/kg, route intravenous; conditions: in vivo
[5] = Plasma protein binding in human by rapid equilibrium dialysis method; type: ADME, cell-free; conditions: read-out: PPB
How it was run: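 Protein binding by equilibrium dialysis; human plasma diluted to 10%.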

[6] = Apparent permeability from apical to basolateral side in human Caco2 cells; type: ADME, cell-based; conditions: Caco-2
[7] = target: T4, Prostaglandin D2 receptor 2 (Homo sapiens) (UniProt Q9Y5Y4); conditions: CHO-K1
T4 sequence (whole entry): T2 sequence (Q9Y5Y4 whole entry)

[8] = Lipophilicity , log D of the compound at pH 7.4 by shake-flask method; type: physicochemical; conditions: buffer
How it was run: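 logD at pH 7.4 by shake-flask.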

[9] = Volume of distribution at steady state in rat at 1 mg/kg, iv; type: ADME, organism-based; set-up: dose 1 mg/kg, route intravenous; conditions: in vivo, read-out: Vdss
[10] = Solubility of the compound at pH 1; type: physicochemical; conditions: buffer
[11] = Oral bioavailability in rat at 10 mg/kg; type: ADME, organism-based; conditions: in vivo
[12] = Apparent permeability from basolateral to apical side in human Caco2 cells; type: ADME, cell-based; conditions: Caco-2
[13] = AUC ( 0 to 24 hrs) in rat at 1 mg/kg, iv; type: ADME, organism-based; set-up: time < 24 hr, dose 1 mg/kg, route intravenous; conditions: plasma
[14] = Terminal half life in rat at 1 mg/kg, iv; type: ADME, organism-based; set-up: dose 1 mg/kg, route intravenous; conditions: in vivo, read-out: beta t1/2 (converted)
[15] = Solubility of the compound at pH 7.4; type: physicochemical; conditions: buffer
[16] = Dissociation constant, pKa of the compound by potentiometric method; type: physicochemical
How it was run: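 pKa determined potentiometrically.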

[17] = Plasma protein binding in rat by rapid equilibrium dialysis method; type: ADME, cell-free; conditions: read-out: PPB (converted)
[18] = Half life in rat at 0.5 mg/kg, iv; type: ADME, organism-based; set-up: dose 0.5 mg/kg, route intravenous; conditions: in vivo
[19] = AUC ( 0 to 24 hrs) in rat at 0.5 mg/kg, iv; type: ADME, organism-based; set-up: time < 24 hr, dose 0.5 mg/kg, route intravenous; conditions: plasma
[20] = Oral bioavailability in rat at 1 mg/kg; type: ADME, organism-based; conditions: in vivo
[21] = Clearance in rat at 0.5 mg/kg, iv; type: ADME, organism-based; set-up: dose 0.5 mg/kg, route intravenous; conditions: in vivo
[22] = Volume of distribution at steady state in rat at 0.5 mg/kg, iv; type: ADME, organism-based; set-up: dose 0.5 mg/kg, route intravenous; conditions: in vivo, read-out: Vdss
[23] = target: T4, Prostaglandin D2 receptor 2 (Homo sapiens); assay: Ratio of IC50 for CRTh2 receptor in human whole blood assessed as inhibition of PGD2-induced eosinophil shape change to IC50 for CRTh2 receptor (unknown origin) overexpressed in CHOK1 cells assessed as inhibition of [35S]-GTPgammaS binding; type: functional, cell-based; conditions: CHO-K1
[24] = target: T2, Prostaglandin D2 receptor 2; assay: Antagonist activity at CRTh2 receptor overexpressed in CHOK1 cell membranes assessed as inhibition of [35S]-GTPgammaS binding in presence of 1% human serum albumin

Cc1c(CC(=O)O)c(-c2ccccc2)nn1Cc1ccccc1Cc1ccccc1
inhibition [1]: < 40% | IC50 ([2]; read-out: IC50): 100 nM | inhibition [3]: < 40%

Cc1c(CC(=O)O)c(-c2ccccc2)nn1Cc1ccccc1S(=O)(=O)c1ccccc1
clearance [4]: 8.5 mL/min/kg | fraction unbound [5]: < 0.001 | Papp A→B [6]: 13 ×10⁻⁶ cm/s | T1/2 [7]: 12 min | logD [8]: 0.7 | Vd [9]: 1.6 L/kg | inhibition [1]: < 40% | solubility [10]: 3 µg/mL (≈ 6.72 µM) | bioavailability [11]: 73% | Papp B→A [12]: 17 ×10⁻⁶ cm/s | AUC(0-t) at 24 h [13]: 1960 ng·h/mL | half-life [14]: 288 min | IC50 ([2]; read-out: IC50): 7 nM | solubility [15]: 950 µg/mL (≈ 2130 µM) | pKa [16]: 4.2 | fraction unbound [17]: 0.012 | inhibition [3]: < 40%

Cc1nn(Cc2ccc3ccccc3n2)c(C)c1CC(=O)O
IC50 ([2]; read-out: IC50): > 5000 nM

Cc1c(CC(=O)O)c(-c2ccccc2)nn1-c1ccnc2ccccc12
IC50 ([2]; read-out: IC50): 5000 nM

Cc1c(CC(=O)O)c(-c2ccccc2)nn1CC1CCCN1S(=O)(=O)c1ccccc1 (stereo not drawn)
IC50 ([2]; cho-k1): Not Active

Cc1nn(-c2cccc(NC(=O)[C@H]3C[C@@H]3c3ccccc3)c2)c(C)c1CC(=O)O
Papp A→B [6]: 3 ×10⁻⁶ cm/s | logD [8]: 0.9 | half-life [18]: 78 min | AUC(0-t) at 24 h [19]: 3360 ng·h/mL | solubility [10]: 500 µg/mL (≈ 1280 µM) | bioavailability [20]: 12% | Papp B→A [12]: 6 ×10⁻⁶ cm/s | IC50 ([2]; read-out: IC50): 230 nM | solubility [15]: 800 µg/mL (≈ 2050 µM) | clearance [21]: 2.5 mL/min/kg | pKa [16]: 4.2 | Vd [22]: 0.14 L/kg | Ratio IC50 [23]: 10

Cc1c(CC(=O)O)c(-c2ccnc(F)c2)nn1C(c1ccc(F)cc1)c1ccc(F)cc1
IC50 ([2]; read-out: IC50): 310 nM

Cc1c(CC(=O)O)c(-c2ccccc2)nn1Cc1ccccc1Oc1ccccc1
inhibition [1]: < 40% | IC50 ([2]; read-out: IC50): 2000 nM | inhibition [3]: < 40%

COc1ccc(S(=O)(=O)c2ccc(F)cc2)c(Cn2nc(-c3ccccc3)c(CC(=O)O)c2C)c1
IC50 ([2]; read-out: IC50): 36 nM

Cc1c(CC(=O)O)c(-c2ccncc2)nn1Cc1ccccc1S(=O)(=O)c1ccccc1
IC50 ([2]; read-out: IC50): 4 nM | IC50 [24]: 66 nM

Cc1c(Cc2ccccc2S(=O)(=O)c2ccccc2)c2cc(F)ccc2n1CC(=O)O
IC50 ([2]; read-out: IC50): 16 nM

Cc1c(CC(=O)O)c(-c2ccccc2)nn1Cc1ccccc1S(=O)(=O)N1CCOCC1
inhibition [1]: < 40% | IC50 ([2]; read-out: IC50): 89 nM | inhibition [3]: < 40%

Cc1nn(Cc2ccccc2S(=O)(=O)c2ccccc2)c(C)c1CC(=O)O
T1/2 [7]: 2 min | inhibition [1]: < 40% | IC50 ([2]; read-out: IC50): 81 nM | inhibition [3]: < 40%

Cc1c(CC(=O)O)c(-c2ccccc2)nn1Cc1ccccc1S(=O)(=O)N(C)C
IC50 ([2]; read-out: IC50): 850 nM

Cc1c(CC(=O)O)c(-c2ccccc2)nn1C(c1ccc(F)cc1)c1ccc(F)cc1
IC50 ([2]; read-out: IC50): 1100 nM
